One experiment has as its system MDA-MB-231. In words: Antiproliferative activity against human MDA-MB-231 cells by SRB assay. Type of experiment: functional, cell-based.
A further experiment has as its system HepG2. The experiment in a line: Antiproliferative activity against human HepG2 cells by SRB assay. Format: functional, cell-based.
The subject of the next experiment is HeLa. The experiment in a line: Antiproliferative activity against human HeLa cells by SRB assay. Format: functional, cell-based.
In the next experiment the test system is MCF7. In words: Antiproliferative activity against human MCF7 cells by SRB assay. Type of experiment: functional, cell-based. Background: In SRB staining, fixed cells bind dye roughly in proportion to their protein.
The test system of experiment [1] is HT-29. The experiment in a line: Antiproliferative activity against human HT-29 cells by SRB assay. Type of experiment: functional, cell-based.
In a further experiment the test system is U-118-MG. The experiment in a line: Antiproliferative activity against human U118MG cells by SRB assay. Format: functional, cell-based.
The next experiment concerns A549. In words: Antiproliferative activity against human A549 cells by SRB assay. Type of experiment: functional, cell-based.
Experiment [2] can be described thus: Antiproliferative activity against human HTB-174 cells by SRB assay. Type of experiment: functional, cell-based.
Experiment [3] can be described thus: Antiproliferative activity against human MMRU cells by SRB assay. Format: functional, cell-based.
The next experiment relates to NCI-H460. In words: Cell cycle arrest in human H460 cells assessed as DNA content at G0-G1 phase at 50 uM after 16 hrs by flow cytometry. Type of experiment: functional. Put shortly:
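H-460 NSCLC cells serum-starved 72 h, then exposed to 50 µM for 16 h, with DMSO vehicle control. Harvested cells were washed in cold PBS and fixed in 70% ethanol at 4 °C for at least 4 h. They were treated with 3 mg/ml RNase plus 50 µg/ml propidium iodide for 30 min at 37 °C. Flow cytometry gave percent cells in G0–G1, S and G2–M.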
In general terms: A flow cytometer gives signals particle by particle.

For experiment [4], the system named is HT-29. In words: Cell cycle arrest in human HT-29 cells assessed as DNA content at G0-G1 phase at 50 uM by flow cytometry. Format: functional. Summed up: (§1)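 HT-29 colon carcinoma cells were grown in complete medium and treated at 25 or 50 µM for 16 h, with 0.1% DMSO as vehicle. Cells were washed in cold PBS and fixed in 70% ethanol (4 °C, ≥4 h). Staining used 3 mg/ml ribonuclease and 50 µg/ml propidium iodide for 30 min at 37 °C. Phase distribution was measured by flow cytometry.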

The subject of experiment [5] is HT-29. In words: Cell cycle arrest in human HT-29 cells assessed as DNA content at S phase at 25 uM after 16 hrs by flow cytometry. Type of experiment: functional. Put shortly:
as §1

The test system of experiment [6] is HT-29. In words: Cell cycle arrest in human HT-29 cells assessed as DNA content at S phase at 50 uM by flow cytometry. Type of experiment: functional. Summed up:
as §1

Experiment [7] deals with HT-29. In words: Cell cycle arrest in human HT-29 cells assessed as DNA content at G2-M phase at 50 uM by flow cytometry. Format: functional. Put shortly: as §1
Experiment [8] concerns HT-29. In words: Cell cycle arrest in human HT-29 cells assessed as DNA content at G0-G1 phase at 25 uM after 16 hrs by flow cytometry. Type of experiment: functional. Put shortly:
as §1

Experiment [9] has as its system HT-29. The experiment in a line: Cell cycle arrest in human HT-29 cells assessed as DNA content at G2-M phase at 25 uM after 16 hrs by flow cytometry. Type of experiment: functional. Summed up:
as §1

As usually defined, the IC50 is the concentration that inhibits the measured activity by half.

Where only a bound is given, the exact number is not on record here.

Take `C[N+](C)(C)c1ccc(C(=O)N2Cc3ccccc3C(c3ccccc3)c3ccccc32)cc1` (centres undefined): the IC50 in the experiment on MDA-MB-231 was 1300 nM; in the experiment on HepG2 it was 1000 nM; with HeLa it was 400 nM; with MCF7 it was 1700 nM; in the experiment with HT-29 [1] (Homo sapiens, HT-29), 1100 nM; with U-118-MG, 1800 nM. The same compound came in with a concentration for half-maximal inhibition (IC50) with A549 (Homo sapiens, A549) of 2000 nM.
As to `COc1ccc2c(c1)CN(C(=O)c1ccc([N+](=O)[O-])cc1)c1ccc(Cl)cc1C2c1ccccc1Cl` (centres undefined), the half-maximal inhibitory concentration (IC50) was determined as 900 nM in the experiment with MDA-MB-231; 900 nM with HepG2; 500 nM in experiment [2]; 500 nM in the experiment with HeLa; 1300 nM in the experiment on MCF7; 600 nM in the experiment on HT-29 [1] (Homo sapiens, HT-29). Also, the concentration for half-maximal inhibition (IC50) with U-118-MG came to 800 nM; in the experiment on A549 (Homo sapiens, A549), 1500 nM; in experiment [3] (Homo sapiens, MMRU) it was 500 nM.
In the case of `O=C(Nc1ccc([N+](=O)[O-])cc1)N1Cc2ccccc2C(c2ccccc2Cl)c2ccccc21` (centres undefined), the IC50 in the experiment on HepG2 is 4500 nM; in experiment [2], 4000 nM; in the experiment on MCF7 it was 2400 nM; in the experiment with HT-29 [1] (Homo sapiens, HT-29) it was 4800 nM; with A549 (Homo sapiens, A549) it was greater than 5000 nM; in experiment [3] (Homo sapiens, MMRU), 3100 nM.
Take `COC(=O)N1Cc2ccccc2C(c2ccccc2)c2ccccc21` (centres undefined): the IC50 was greater than 10000 nM with HT-29 [1] (Homo sapiens, HT-29); greater than 10000 nM with A549 (Homo sapiens, A549); 10000 nM in [3] (Homo sapiens, MMRU).
Take `Clc1ccccc1C1c2ccccc2CN(Cc2ccccc2)c2ccccc21` (centres undefined): the IC50 in the experiment with MDA-MB-231 was greater than 5000 nM; in the experiment with HepG2, 4500 nM; in the experiment on HeLa it was greater than 5000 nM; in the experiment on MCF7 it was 4300 nM; in the experiment with HT-29 [1] (Homo sapiens, HT-29) it was greater than 5000 nM; with A549 (Homo sapiens, A549), greater than 5000 nM.
In the case of `CC(C)(C)Oc1cccc(C(=O)N2Cc3ccccc3C(c3ccccc3)c3ccccc32)c1` (centres undefined), the IC50 is 2600 nM in the experiment on HepG2; 3600 nM in [2]; 4500 nM with MCF7; 1700 nM with HT-29 [1] (Homo sapiens, HT-29); greater than 5000 nM with A549 (Homo sapiens, A549); 2500 nM in [3] (Homo sapiens, MMRU).
In the case of `CN1Cc2ccccc2C(c2ccccc2Cl)c2ccccc21` (centres undefined), the IC50 in the experiment on MCF7 worked out at 1700 nM; in the experiment on HT-29 [1] (Homo sapiens, HT-29), 9700 nM; in the experiment with A549 (Homo sapiens, A549), 11400 nM; in experiment [3] (Homo sapiens, MMRU), 4600 nM.
With `O=C(c1ccccc1)N1Cc2ccccc2C(c2ccccc2)c2ccccc21` (stereo in doubt; 17), the IC50 in the experiment with HepG2 was 3400 nM; in experiment [2] it was 2600 nM; in the experiment with MCF7, 4200 nM; with HT-29 [1] (ht-29) it was 2600 nM; in the experiment on A549 (a549) it was greater than 5000 nM; in experiment [3] (mmru), 2700 nM.
On to `O=C(c1ccc([N+](=O)[O-])cc1)N1Cc2ccccc2C(c2ccccc2)c2ccccc21` (centres undefined), for which the IC50 with HepG2 is 900 nM; in experiment [2], 700 nM; in the experiment with HeLa, 600 nM; in the experiment on HT-29 [1] (Homo sapiens, HT-29), 700 nM; in the experiment with U-118-MG, 900 nM; in experiment [3] (Homo sapiens, MMRU), 500 nM.
Take `O=C(c1ccc([N+](=O)[O-])cc1)N1Cc2ccccc2C(c2ccccc2Cl)c2ccccc21` (single isomer, unassigned; 9a): the Activity in the experiment on NCI-H460 amounted to 71.06%.
Consider `O=C(c1ccccc1)N1Cc2ccccc2C(c2ccccc2)c2ccccc21` (stereo in doubt; 13), for which the 50% inhibitory concentration (IC50) in the experiment with HT-29 [1] (ht-29) is greater than 10000 nM; in the experiment on A549 (Homo sapiens, A549), greater than 10000 nM; in experiment [3] (mmru) it was greater than 10000 nM.
Regarding `Clc1ccccc1C1c2ccccc2CNc2ccccc21` (centres undefined), the IC50 with MDA-MB-231 was found to be 1300 nM; with HepG2, 900 nM; with HeLa, 1100 nM; in the experiment on MCF7, 2700 nM; in the experiment on HT-29 [1] (Homo sapiens, HT-29), 1200 nM; in the experiment with U-118-MG it was 1400 nM. In addition, the IC50 with A549 (Homo sapiens, A549) turned out to be 5400 nM.
Turning to `COc1ccc2c(c1)C(c1ccccc1Cl)c1cc(Cl)ccc1N(C(=O)c1ccc([N+](=O)[O-])cc1)C2` (centres undefined), the IC50 with MDA-MB-231 was determined as 400 nM; with HepG2, 400 nM; in experiment [2] it was 200 nM; with HeLa it was 200 nM; in the experiment on MCF7, 700 nM; in the experiment with HT-29 [1] (Homo sapiens, HT-29), 200 nM. The IC50 in the experiment with U-118-MG was 400 nM; in the experiment on A549 (Homo sapiens, A549) it was 600 nM; in [3] (Homo sapiens, MMRU) it was 200 nM.
Take `CC(C)(C)Oc1cccc(C(=O)N2Cc3ccccc3C(c3ccccc3Cl)c3ccccc32)c1` (centres undefined): the IC50 in the experiment on MDA-MB-231 worked out at 1500 nM; in the experiment with HepG2, 1200 nM; in the experiment with HeLa it was 1400 nM; in the experiment with MCF7, 3400 nM; in the experiment with HT-29 [1] (Homo sapiens, HT-29), 1700 nM; in the experiment with U-118-MG, 2500 nM. Also, inhibition in the experiment on A549 (Homo sapiens, A549) was half-maximal at 3700 nM (IC50).
Take `O=C(Oc1ccccc1)N1Cc2ccccc2C(c2ccccc2Cl)c2ccccc21` (centres undefined): the IC50 was 3600 nM in the experiment with HepG2; 4200 nM in the experiment on MCF7; 5000 nM with HT-29 [1] (Homo sapiens, HT-29).
For the compound `O=C(c1ccc([N+](=O)[O-])cc1)N1Cc2ccccc2C(c2ccccc2Cl)c2ccccc21` (single isomer, unassigned; 9b), the Activity with NCI-H460 amounted to 74.96%.
In the case of `O=C(c1ccc([N+](=O)[O-])cc1)N1Cc2ccccc2C(c2ccccc2Cl)c2ccccc21` (stereo in doubt; 9), the Activity is on record as 69.22% in the experiment on HT-29 [4]; 73.95% in the experiment on NCI-H460; 25.79% in the experiment on HT-29 [5]; 18.08% in the experiment with HT-29 [6]; 12.69% in the experiment on HT-29 [7]; 63.68% with HT-29 [8]. In addition, the Activity in the experiment on HT-29 [9] stood at 10.53%. The IC50 in the experiment with MDA-MB-231 was 500 nM; in the experiment on HepG2, 300 nM; in experiment [2], 100 nM; in the experiment with HeLa it was 300 nM; in the experiment with MCF7, 600 nM; with HT-29 [1] (Homo sapiens, HT-29), 300 nM. Also, the IC50 in the experiment with U-118-MG stood at 500 nM; with A549 (Homo sapiens, A549) it was 800 nM; in experiment [3] (Homo sapiens, MMRU) it was 200 nM.
With `COc1ccc(C(=O)N2Cc3ccccc3C(c3ccccc3Cl)c3ccccc32)cc1` (centres undefined), the IC50 in the experiment with HepG2 is 400 nM; in experiment [2], 300 nM; in the experiment on HeLa, 200 nM; in the experiment with MCF7, 500 nM; with HT-29 [1] (Homo sapiens, HT-29), 400 nM; in the experiment with U-118-MG, 400 nM. Besides, the concentration for half-maximal inhibition (IC50) came out at 1100 nM in the experiment on A549 (Homo sapiens, A549) and 200 nM in experiment [3] (Homo sapiens, MMRU).
Take `CN(C)c1ccc(C(=O)N2Cc3ccccc3C(c3ccccc3)c3ccccc32)cc1` (centres undefined): the IC50 stood at 1700 nM with MDA-MB-231; 1000 nM with HepG2; 900 nM in the experiment on HeLa; 1700 nM in the experiment with MCF7; 1000 nM in the experiment with HT-29 [1] (Homo sapiens, HT-29); 2600 nM in the experiment with U-118-MG. The compound further registered a half-inhibitory concentration (IC50) with A549 (Homo sapiens, A549) of 2100 nM.
In the case of `O=C(c1ccccc1)N1Cc2ccccc2C(c2ccccc2Cl)c2ccccc21` (centres undefined), the IC50 in the experiment on MDA-MB-231 was 1200 nM; with HepG2, 800 nM; with HeLa, 900 nM; in the experiment on MCF7 it was 1500 nM; in the experiment on HT-29 [1] (Homo sapiens, HT-29) it was 600 nM; in the experiment on U-118-MG it was 1300 nM. This compound also came in with a half-inhibitory concentration (IC50) with A549 (Homo sapiens, A549) of 2500 nM.
Take `Nc1ccc(C(=O)N2Cc3ccccc3C(c3ccccc3Cl)c3ccccc32)cc1` (centres undefined): the concentration for half-maximal inhibition (IC50) was determined as 1200 nM with MDA-MB-231; 1500 nM in the experiment with HepG2; 500 nM with HeLa; 1100 nM in the experiment on MCF7; 1700 nM in the experiment on HT-29 [1] (Homo sapiens, HT-29); 1600 nM in the experiment on U-118-MG. In the experiment with A549 (Homo sapiens, A549), this compound registered a concentration for half-maximal inhibition (IC50) of 3700 nM.
